In ChEMBL document CHEMBL2150881, “JD-5006 and JD-5037: peripherally restricted (PR) cannabinoid-1 receptor blockers related to SLV-319 (Ibipinabant) as metabolic disorder therapeutics devoid of CNS liabilities” (Bioorg Med Chem Lett, 2012):
pIC50: −log10 of the molar value.

Assays:
Cannabinoid receptor 1 = Cannabinoid receptor 1 (Homo sapiens, UniProt P21554); experiment: Displacement of 3[H]ligand from recombinant human CB1 receptor
In short: (§1)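 Radioligand displacement from human recombinant CB1 and CB2 protein by a [³H] ligand. Initial screen at two concentrations in duplicate, with values >100 nM estimated. Percent inhibition read at 100 nM. IC₅₀ taken from four-point concentration curves run in duplicate.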

Cannabinoid receptor 2 = Cannabinoid receptor 2 (Homo sapiens, UniProt P34972); experiment: Displacement of 3[H]ligand from recombinant human CB2 receptor; in short: as §1
[1] = Apparent permeability from basolateral to apical side in MDR expressing MDCK cells by LC-MS-MS analysis; format: ADME, cell-based, Canis lupus familiaris; conditions: dog, MDCK-MDR1
In short: (§2)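 Permeability measured across MDR-MDCK kidney cell monolayers, giving apparent permeability (Papp) in the apical-to-basolateral and basolateral-to-apical directions.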

[2] = Apparent permeability from apical to basolateral side in MDR expressing MDCK cells by LC-MS-MS analysis; format: ADME, cell-based, Canis lupus familiaris; conditions: dog, MDCK-MDR1; in short: as §2
[3] = Efflux ratio of permeability from […] in MDR expressing MDCK cells; format: ADME, cell-based, Canis lupus familiaris; conditions: dog, MDCK-MDR1

Sequence of Cannabinoid receptor 1 (P21554 whole entry): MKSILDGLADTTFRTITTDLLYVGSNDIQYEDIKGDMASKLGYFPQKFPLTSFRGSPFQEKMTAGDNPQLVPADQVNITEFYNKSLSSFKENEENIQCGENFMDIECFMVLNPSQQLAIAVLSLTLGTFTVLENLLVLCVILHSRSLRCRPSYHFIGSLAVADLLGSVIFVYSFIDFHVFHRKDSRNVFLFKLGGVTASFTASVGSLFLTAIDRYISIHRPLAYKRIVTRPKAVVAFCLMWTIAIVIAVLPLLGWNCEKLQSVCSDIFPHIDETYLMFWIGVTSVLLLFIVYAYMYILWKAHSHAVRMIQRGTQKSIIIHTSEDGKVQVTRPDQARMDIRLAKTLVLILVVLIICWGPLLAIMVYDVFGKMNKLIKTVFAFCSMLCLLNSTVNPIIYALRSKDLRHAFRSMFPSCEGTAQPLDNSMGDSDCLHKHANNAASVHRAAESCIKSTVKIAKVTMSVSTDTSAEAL
Sequence of Cannabinoid receptor 2 (P34972 whole entry): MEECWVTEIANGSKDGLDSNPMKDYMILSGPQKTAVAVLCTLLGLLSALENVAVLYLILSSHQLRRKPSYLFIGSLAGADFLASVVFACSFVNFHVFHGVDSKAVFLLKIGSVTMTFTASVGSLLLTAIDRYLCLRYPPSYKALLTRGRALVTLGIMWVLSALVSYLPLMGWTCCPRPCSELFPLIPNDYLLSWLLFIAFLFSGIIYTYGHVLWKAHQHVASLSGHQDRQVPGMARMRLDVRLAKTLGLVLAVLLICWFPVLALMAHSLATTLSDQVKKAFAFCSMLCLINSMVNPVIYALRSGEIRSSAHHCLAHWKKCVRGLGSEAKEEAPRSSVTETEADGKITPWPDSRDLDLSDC

SMILES	pIC50 (Cannabinoid receptor 1)	pIC50 (Cannabinoid receptor 2)	Papp B→A [1] [×10⁻⁶ cm/s]	Papp A→B [2] [×10⁻⁶ cm/s]	efflux ratio [3]
CN=C(NS(=O)(=O)c1ccc(OCC(N)=O)cc1)N1CC(c2ccccc2)C(c2ccc(Cl)cc2)=N1 (racemic)	< 5.30	–	–	–	–
C[C@H](N/C(=N\S(=O)(=O)c1ccc(O)cc1)N1CC(c2ccccc2)C(c2ccc(Cl)cc2)=N1)C(N)=O (some centres undefined)	< 6.30	< 5.30	–	–	–
O=C(O)[C@@H](O)CCN=C(NS(=O)(=O)c1ccc(Cl)cc1)N1CC(c2ccccc2)C(c2ccc(Cl)cc2)=N1 (some centres undefined)	< 6.00	–	–	–	–
CN=C(NS(=O)(=O)c1ccc(C(=O)NO)cc1)N1CC(c2ccccc2)C(c2ccc(Cl)cc2)=N1 (racemic)	< 5.30	–	–	–	–
NC(=O)CN=C(NS(=O)(=O)c1ccc(O)cc1)N1CC(c2ccccc2)C(c2ccc(Cl)cc2)=N1 (centres undefined)	< 7.00	5.30	–	–	–
COc1ccc(S(=O)(=O)/N=C(\N[C@@H](C)C(=O)N[C@@H](CO)C(N)=O)N2CC(c3ccccc3)C(c3ccc(Cl)cc3)=N2)cc1 (some centres undefined)	< 7.00	< 5.30	–	–	–
NC(=O)CCN=C(NS(=O)(=O)c1ccc(Cl)cc1)N1CC(c2ccccc2)C(c2ccc(Cl)cc2)=N1 (racemic)	7.49	< 5.30	58	0.88	66
CN/C(=N\S(=O)(=O)c1ccc(NC(C)=O)cc1)N1CC(c2ccccc2)C(c2ccc(Cl)cc2)=N1 (racemic)	< 6.00	–	–	–	–
CN/C(=N\S(=O)(=O)c1ccc(C(N)=O)cc1)N1CC(c2ccccc2)C(c2ccc(Cl)cc2)=N1 (racemic)	< 5.30	–	–	–	–
CN=C(NS(=O)(=O)c1ccc(OCC(=O)O)cc1)N1CC(c2ccccc2)C(c2ccc(Cl)cc2)=N1 (racemic)	< 5.30	–	–	–	–
O=C(O)CN=C(NS(=O)(=O)c1ccc(Cl)cc1)N1CC(c2ccccc2)C(c2ccc(Cl)cc2)=N1 (centres undefined)	< 6.00	–	–	–	–

Further lines, results first:

pIC50 (Cannabinoid receptor 1)	pIC50 (Cannabinoid receptor 2)	Papp B→A [1] [×10⁻⁶ cm/s]	Papp A→B [2] [×10⁻⁶ cm/s]	efflux ratio [3]	SMILES
7.00	–	–	–	–	CCOC(=O)c1ccc(S(=O)(=O)NC(=NC)N2CC(c3ccccc3)C(c3ccc(Cl)cc3)=N2)cc1 (racemic)
8.40	< 6.00	–	–	–	COc1cccc(S(=O)(=O)/N=C(\N[C@H](C(N)=O)C(C)C)N2CC(c3ccccc3)C(c3ccc(Cl)cc3)=N2)c1 (some centres undefined)
8.70	< 5.30	< 0.1	0.7	–	CC(C)(C)[C@H](N/C(=N\S(=O)(=O)c1ccc(Cl)cc1)N1CC(c2ccccc2)C(c2ccc(Cl)cc2)=N1)C(N)=O (some centres undefined)
7.00	< 5.30	–	–	–	CC(C)[C@H](N/C(=N\S(=O)(=O)c1ccc(Cl)cc1)N1CC(c2ccccc2)C(c2ccc(Cl)cc2)=N1)C(=O)N[C@@H](C)C(N)=O (some centres undefined)
8.08	< 6.00	–	–	–	NC(=O)[C@@H](N/C(=N\S(=O)(=O)c1ccc(Cl)cc1)N1CC(c2ccccc2)C(c2ccc(Cl)cc2)=N1)C1CCC1 (some centres undefined)
7.89	< 5.30	–	–	–	NC(=O)[C@H](CO)N=C(NS(=O)(=O)c1ccc(Cl)cc1)N1CC(c2ccccc2)C(c2ccc(Cl)cc2)=N1 (some centres undefined)
8.15	< 6.00	–	–	–	C[C@@H](O)[C@H](N/C(=N\S(=O)(=O)c1ccc(Cl)cc1)N1CC(c2ccccc2)C(c2ccc(Cl)cc2)=N1)C(=O)N[C@@H](CO)C(N)=O (some centres undefined)
7.15	< 5.30	–	–	–	COc1ccc(S(=O)(=O)NC(=N[C@@H](C)C(N)=O)N2CC(c3ccccc3)C(c3ccc(Cl)cc3)=N2)cc1 (some centres undefined)
8.00	< 6.00	–	–	–	C[C@H](N/C(=N\S(=O)(=O)c1ccc(Cl)cc1)N1CC(c2ccccc2)C(c2ccc(Cl)cc2)=N1)C(=O)NCC(N)=O (some centres undefined)
7.57	< 5.30	–	0.3	–	C[C@H](NC(=O)[C@H](C)N/C(=N\S(=O)(=O)c1ccc(Cl)cc1)N1CC(c2ccccc2)C(c2ccc(Cl)cc2)=N1)C(N)=O (some centres undefined)
7.00	–	–	–	–	CN=C(NS(=O)(=O)c1ccc(OC)cc1)N1CC(c2ccccc2)C(c2ccc(Cl)cc2)=N1 (racemic)
< 6.00	–	–	–	–	CC(C)[C@H](N/C(=N\S(=O)(=O)c1ccc(Cl)cc1)N1C[C@@H](c2ccccc2)C(c2ccc(Cl)cc2)=N1)C(N)=O
7.59	< 6.00	–	–	–	CC(CN/C(=N\S(=O)(=O)c1ccc(Cl)cc1)N1CC(c2ccccc2)C(c2ccc(Cl)cc2)=N1)C(N)=O (racemic)
